In article PMC4130904 (The Prostate, 2014):
Where “and” joins values, the source holds several entries; their conditions need not be identical. Equal entries are not always repeated. Non-standard residues stand in square brackets, D forms with d. Residues, ends and D or L forms follow the SMILES beside them. No end group written: not given here. *: point of attachment. X1 = C/C=C(/C)C(=O)O[C@H]1C(C)=C2[C@H]([C@@H]1OC(=O)CCCCCCC)[C@@](C)(OC(C)=O)C[C@H](OC(=O)CCCCCCCCCCCN*)[C@@]1(O)[C@H]2OC(=O)[C@@]1(C)O; A12ADT = thapsigargin analog A12ADT

Experiments:
[1] = biological target: T1, FAP (Homo sapiens, UniProt Q12884); test: FAP-mediated hydrolysis of prodrugs ex vivo; format: biochemical
T1 sequence (Q12884 26-760 limits assumed): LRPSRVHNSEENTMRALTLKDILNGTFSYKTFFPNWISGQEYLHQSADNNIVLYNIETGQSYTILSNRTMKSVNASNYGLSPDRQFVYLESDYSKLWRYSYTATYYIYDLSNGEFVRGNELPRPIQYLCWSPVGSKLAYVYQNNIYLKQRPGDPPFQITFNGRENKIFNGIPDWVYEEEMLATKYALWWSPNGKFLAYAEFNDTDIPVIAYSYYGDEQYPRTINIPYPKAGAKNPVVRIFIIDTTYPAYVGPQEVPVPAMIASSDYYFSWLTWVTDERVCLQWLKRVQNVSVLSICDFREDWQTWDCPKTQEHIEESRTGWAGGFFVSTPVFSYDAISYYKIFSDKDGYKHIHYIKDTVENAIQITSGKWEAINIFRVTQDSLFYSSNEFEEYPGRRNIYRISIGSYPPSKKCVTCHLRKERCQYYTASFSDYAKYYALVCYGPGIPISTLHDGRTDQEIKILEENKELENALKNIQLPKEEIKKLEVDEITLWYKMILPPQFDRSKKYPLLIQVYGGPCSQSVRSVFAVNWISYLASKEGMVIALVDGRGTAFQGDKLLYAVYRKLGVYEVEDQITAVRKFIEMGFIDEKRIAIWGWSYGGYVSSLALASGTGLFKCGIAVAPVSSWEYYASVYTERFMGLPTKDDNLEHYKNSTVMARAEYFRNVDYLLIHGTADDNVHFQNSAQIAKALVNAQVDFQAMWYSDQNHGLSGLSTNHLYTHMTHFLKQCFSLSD
Procedure, shortened: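 Recombinant FAP was expressed in Schneider's S2 cells and purified from the culture supernatant. Prodrugs at […] were held in FAP buffer (100mM NaCl, 100mM Tris, pH 7.8) with 10% DMSO, with or without 200nM FAP, at 37°C for 24hrs with shaking. Active drug (A-, S-, E-12ADT) was measured by LCMS at 0, 4 and 24hrs.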

[2] = Hydrolysis of prodrugs in mouse plasma ex vivo; format: in vitro ADME; conditions: 100 µM prodrug, 37°C, 24 hrs
Procedure, shortened: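 Plasma was taken by intra-cardiac puncture from fully anesthetized mice. Prodrugs were added at 100 µM final and incubated at 37°C for 24 hrs with shaking. Active drug (A-, S-, E-12ADT) was measured by LCMS at 0 and 24hrs.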

[3] = Plasma pharmacokinetics of prodrugs and active drug after IV dosing; format: in vivo, mouse
Procedure, shortened: (§1)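 Mice were dosed IV and bled by cardiac puncture under anesthesia to give heparinized plasma; naive-mouse plasma served as control, and tissues and tumors were harvested. Samples were deproteinated in acetonitrile with 0.1% FA, with L12ADT at 1 µM as internal standard. Calibration standards ran 100pM–100 µM. Samples were analysed by reversed-phase LCMS (positive-mode MRM). Terminal t1/2 came from the terminal slope of log-linear concentration–time plots.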

[4] = Tumor pharmacokinetics of prodrug activation in MCF-7 xenografts; format: in vivo, mouse
Procedure, shortened: as §1

[5] = cited from earlier work
[6] = system: LNCaP human prostate cancer xenografts; test: LNCaP xenograft efficacy study, comparison to docetaxel; format: in vivo, mouse; conditions: prodrug 10 nmoles IV days 0, 1, 2; docetaxel 12 mg/kg/dose IV days 0, 3, 6
Procedure, shortened: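 Six-week-old male nude mice (n = 10/group) received subcutaneous rear-flank injections of LNCaP cells at 2.0 × 10⁶ per 100 µL of 60% Matrigel in HBSS. Prodrug was given IV at 6.8 mg/kg/dose (10 nmoles) on days 0, 1, 2. Docetaxel was given IV at 12 mg/kg/dose […] on days 0, 3, 6 for one cycle. Tumor volume (0.5236 × L × W × H) was measured weekly by calipers, and body weight was tracked.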

[7] = Body weight loss in treated LNCaP xenograft-bearing mice; format: in vivo, mouse

ASGPAGP-A12ADT: FAP-activated prodrug: peptide ASGPAGP coupled to thapsigargin analog A12ADT
active drug (S- or A12ADT) released in the presence of FAP ([1]; 200nM FAP, FAP buffer pH 7.8, 37°C, up to 24hrs, LCMS): 2 µM
stability in the absence of FAP ([1]; FAP buffer without FAP, data not shown): completely stable

C/C=C(/C)C(=O)O[C@H]1C(C)=C2[C@H]([C@@H]1OC(=O)CCCCCCC)[C@@](C)(OC(C)=O)C[C@H](OC(=O)CCCCCCCCCCCNC(=O)[C@H](CO)NC(=O)[C@H]1CCCN1C(=O)CNC(=O)[C@@H](NC(=O)[C@H](CCC(=O)O)NC(=O)CNC(=O)[C@H](CCCNC(=N)N)NC(=O)[C@@H](N)CCC(=O)O)[C@@H](C)O)[C@@]1(O)[C@H]2OC(=O)[C@@]1(C)O [ERGETGp-S12ADT] (H-ERGETG[dP]S-X1; N-terminus assumed)
active drug generation in mouse plasma ex vivo [2]: no active drug generated
12ADT levels in mouse plasma as part of total administered dose ([3]; in vivo after IV dosing): < 0.01%
Cmax ([3]; mouse, plasma, iv): 35 to 40 µM
Tmax ([3]; mouse, plasma, iv): ≤ 1 h
half-life ([3]; mouse, plasma, iv, half-life (t1/2) in mouse plasma, full-length prodrug, single IV dose): 4 to 5 h
clearance from circulation ([3]; single IV dose): almost entirely cleared from circulation by 24 hrs
active species detectable in tumors [4]: only 12ADT is detectable
total active drug concentration in tumor, fold lower than from ERGETGP-S12ADT [4]: ~ 7 fold

C/C=C(/C)C(=O)O[C@H]1C(C)=C2[C@H]([C@@H]1OC(=O)CCCCCCC)[C@@](C)(OC(C)=O)C[C@H](OC(=O)CCC)[C@@]1(O)[C@H]2OC(=O)[C@@]1(C)O [TG, Thapsigargin]
therapeutic benefit at the maximally-tolerated dose (MTD) [5]: no therapeutic benefit

CC(=O)O[C@@]12CO[C@@H]1C[C@H](O)[C@@]1(C)C(=O)[C@H](O)C3=C(C)[C@@H](OC(=O)[C@H](O)[C@@H](NC(=O)OC(C)(C)C)c4ccccc4)C[C@@](O)([C@@H](OC(=O)c4ccccc4)[C@H]21)C3(C)C [docetaxel]
anti-tumor effect against LNCaP xenografts [6]: comparable anti-tumor effect
recovery of body weight ([7]; over the course of the experiment): did not recover
total body weight lost following therapy ([7]; prodrug IV days 0, 1, 2, docetaxel IV days 0, 3, 6): ~ 30% and 30%
